Measurements from different studies.
Lines come from different studies, so protocols differ.
Target: Serine/threonine-protein kinase 32B (STK32B, Homo sapiens, UniProt Q9NY57)

CC1=C(C#N)[C@@H](c2ccc3[nH]nc(C)c3c2)C(C#N)=C(c2ccc(Cl)cc2)N1 — remaining binding (cell-free assay, competition with immobilised ligand; 1 µM): 100%
O=C(NCCCN1CCOCC1)c1ccc(Nc2nccc(-c3cc4ccccc4s3)n2)cc1 — remaining binding (binding, competition with immobilised ligand; 1 µM): 100%
CN(C)c1nccc(-c2cnn3ncccc23)n1 — remaining binding (binding; 1 µM): 100%
O=C(NCCCC1CCCCC1)c1ccc(CNC(=O)c2cnn(-c3ccccc3)c2C(F)(F)F)cc1 — remaining binding (cell-free assay, competition with immobilised ligand; 0.1 µM): 100%
O=C(NCCCN1CCOCC1)c1ccc(Nc2ncc(Cl)c(-c3ccc(Cl)s3)n2)cc1 — remaining binding (binding, competition with immobilised ligand; 1 µM): 100%
FC(F)(F)c1ccc2c(c1)nc(-c1cccnc1)n2C1CC1 — remaining binding (cell-free assay, competition with immobilised ligand; 1 µM): 100%
Cc1cnn2ncc(-c3ccnc(N(C)C)n3)c2c1 — remaining binding (binding; 1 µM): 100%
C[C@H](c1cccc(C#N)c1)n1cc(Cl)cc(C(N)=O)c1=N — remaining binding (cell-free assay, competition with immobilised ligand; 1 µM): 100%
N[C@H]1CCN(c2nccc(-c3cnn4ncccc34)n2)C1 — remaining binding (binding; 1 µM): 100%
CNC(=O)c1ccc(Nc2ncc(C(F)(F)F)c(NCc3nccnc3N(C)S(C)(=O)=O)n2)cc1 — remaining binding (cell-free assay, competition with immobilised ligand; 0.1 µM): 97%
CN(C)c1nccc(-c2cnc3ncccn23)n1 — remaining binding (binding; 1 µM): 88%
O=C(Nc1cnc(Oc2ccc(F)cc2)nc1)N1CCc2ncccc2[C@@H]1c1ccc(F)cc1 — remaining binding (cell-free assay, competition with immobilised ligand; 1 µM): 87%
F[C@@H]1CCN(c2nccc(-c3cnn4ncccc34)n2)C1 — remaining binding (binding; 1 µM): 100%
COc1cnc(Nc2cccc(S(N)(=O)=O)c2)nc1N1CCN(c2ccccc2)CC1 — remaining binding (binding, competition with immobilised ligand; 1 µM): 100%
C[C@H]1CCN(c2nccc(-c3cnn4ncccc34)n2)C1 — remaining binding (binding; 1 µM): 100%
COc1ncc2cc3ccccc3nc2c1C#N — remaining binding (cell-free assay, competition with immobilised ligand; 5 µM): 84%
CNC(=O)[C@@H]1CC[C@@H](n2c(-c3ccc4cnccc4c3)nc3ccc(C(=O)NCc4cccc(C(N)=O)c4)cc32)C1 — remaining binding (binding, competition with immobilised ligand; 1 µM): 100%
O=C(Nc1c[nH]nc1C(=O)NC1CCNCC1)c1cc(F)cc(F)c1 — remaining binding (binding, competition with immobilised ligand; 1 µM): 57%
CCN1CCN(Cc2ccc(C(=O)Nc3ccc(C)c(Oc4ccc5c(c4)CC(=O)N5)c3)cc2C(F)(F)F)CC1 — remaining binding (binding, competition with immobilised ligand; 1 µM): 92%
O=C(c1ccc(Nc2ncc(Cl)c(-c3cc4ccccc4s3)n2)cc1)N1CCC(N2CCCC2)CC1 — remaining binding (binding, competition with immobilised ligand; 1 µM): 100%
